Laboratory results from PubChem BioAssay.
Results filed as inconclusive are left out.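 The calls were made as follows, unless noted: active = inhibition over a set limit, the all-compound mean plus 3 SD, in both replicate runs; inconclusive = over that limit in just one replicate run; inactive = at or under that limit in both runs.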

Legend:
[1] = S. cerevisiae growth inhibition in permissive medium (OD615), pilot counter-assay for S. cerevisiae lifespan shortening project, permissive growth control (AID 705;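 active = growth inhibition above 25% in both replicates, a cutoff set 3 SD above the mean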); settings: OD615, 24 h, at 10 µM, hits give high values
Method in brief: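 System: S. cerevisiae with engineered DeaD lifespan system / Measured by: absorbance (optical density) at 615 nm / Read-out: reduction in yeast growth (OD615) / Times: 4 h cell pre-growth, 24 h exposure at 30 °C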

[2] = S. cerevisiae growth inhibition in restrictive medium, OD615, pilot screen, restrictive growth control, yeast lifespan reduction project (AID 706;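 active = growth inhibition above a set limit, 3 SD over mean compound inhibition, in both replicates, cut at about 43% in these data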;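 also: modified DeaD lifespan yeast strain shifted to restrictive glucose medium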); settings: OD615, 48 h, at 10 µM, hits give high values
Method in brief: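 System: Engineered S. cerevisiae DeaD strain | Buffer or medium: Glucose-based CSMM-D restrictive medium | Schedule: 4 h pre-incubation, 48 h exposure at 30 °C | Technique: Optical density at 615 nm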

[3] = doxorubicin toxicity protection in MRP-1 cells – H69AR cells, CellTiter-Glo, duplicate, MRP-1 activator project, pilot screen (AID 807;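 active = viability increase at or above a cutoff of the median across tested compounds plus 3 SD, cut at about 8.5% in these data, passing the limit was not always enough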;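 also: compound pretreatment 18-22 h then 72 h combined with doxorubicin; 0% = doxorubicin alone and 100% = vehicle without doxorubicin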); settings: H69AR viability with doxorubicin, CellTiter-Glo luminescence; at 10 µM; hits give high values
[4] = viability of HCT116 without oncogenic beta-catenin – human colon tumor cells, pilot screen (AID 823;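 active = cell viability at or below a set limit in both duplicate runs, the limit being the all-compound median minus 4 SD, cut at about 23% in these data, passing the limit was not always enough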;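 also: 0% = wells killed by 20 µM Hyamine and 100% = untreated DMSO cell wells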); settings: HCT116 beta-catenin knockout viability, CellTiter-Glo, 60 h; at 10 µM; hits give low values
[5] = RAM pathway blockade in budding yeast – dse1pr::URA3 reporter, 5-FOA selection, pilot screen (AID 869);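 also: 0% = DMSO wells with no growth and 100% = 10 µM 1-NA-PP1 with full growth; RAM network block rescues cells from 5-FOA so hits raise OD615 growth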; settings: S. cerevisiae dse1pr::URA3 5-FOA growth, OD615, 2 d; at 10 µM; hits give high values; strain carries analog-sensitive mutant Cbk1 kinase
[6] = RAM signaling pathway blockade in yeast – S. cerevisiae, Pdr1DBD-CYC8 efflux-inhibited sensitized strain, primary screen (AID 1298;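 active = RAM network inhibition above 8.4% in each of two replicates, 3 SD over the compound average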;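 also: 0% = DMSO untreated cells without growth and 100% = 10 µM 1-NA-PP1 full growth; higher means more yeast growth rescued from 5-FOA killing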); settings: S. cerevisiae cbk1-as DSE1-URA3 strain, 5-FOA growth OD615, 2 d; at 50 µM; hits give high values

COc1ccc(-c2nc(N3CCOCC3)nc3n[nH]c(N)c23)cc1
inactive: growth inhibition [1] -5.32% | growth inhibition [2] 14.9% | viability increase [3] -6.84% | viability [4] 74.7% | inhibition [5] 0.26% | RAM network inhibition [6] 3.37%

O=C(NCC1COc2ccccc2O1)c1ccc(NC(=O)C2CCCO2)cc1 (stereo unspecified)
inactive: growth inhibition [1] -15.3% | growth inhibition [2] 3.32% | viability increase [3] 0.86% | viability [4] 99.7% | inhibition [5] 4.43% | RAM network inhibition [6] 8.99%

O=C1CC(c2ccccc2)n2nc(N3C(=O)CCC3=O)nc2N1 (stereo unspecified)
inactive: growth inhibition [1] -8.97% | growth inhibition [2] 1.75% | viability increase [3] -0.15% | viability [4] 97.9% | inhibition [5] 1.32% | RAM network inhibition [6] 3.53%

COc1ccc(Nc2ncnc3c2cnn3Cc2ccccc2)cc1
inactive: growth inhibition [1] -28.7% | growth inhibition [2] 3.04% | viability increase [3] 1.14% | viability [4] 88.9% | inhibition [5] 1% | RAM network inhibition [6] 3.74%

C[C@@H](NC(=O)c1coc(=O)c(Br)c1)c1ccccc1
inactive: growth inhibition [1] -24.5% | growth inhibition [2] 3.37% | viability increase [3] -8.28% | viability [4] 63.7% | inhibition [5] 3.79% | RAM network inhibition [6] 7.48%

CN1CCc2c(sc3c2c(=O)n(-c2ccc(Cl)cc2)c2nncn32)C1
inactive: growth inhibition [1] -12.1% | growth inhibition [2] 7.29% | viability increase [3] 0.1% | viability [4] 92.1% | inhibition [5] 1.45% | RAM network inhibition [6] 2.09%

CC1(C)Cc2c(sc3nc(SCC(=O)N4CCOCC4)nc(N)c23)CO1
inactive: growth inhibition [1] -2.9% | growth inhibition [2] 18.3% | viability increase [3] -3.19% | viability [4] 98.9% | inhibition [5] 1.49% | RAM network inhibition [6] 0.62%

O=C(N=c1nc2ccccn2s1)c1ccccc1
inactive: growth inhibition [1] -6.95% | growth inhibition [2] 6.63% | viability increase [3] -7.06% | viability [4] 71.6% | inhibition [5] 3.28% | RAM network inhibition [6] 6.13%

COCCn1c(=O)[nH]c2cc(C(=O)NCCN3CCN(c4ccccc4F)CC3)ccc2c1=O
inactive: growth inhibition [1] 0.575% | growth inhibition [2] 4.3% | viability increase [3] -1.27% | viability [4] 94.3% | inhibition [5] 1.31% | RAM network inhibition [6] 9.5%

COc1cc(-c2nc3cnccn3c2Nc2ccc3c(c2)OCCO3)ccc1O
inactive: growth inhibition [1] -15.6% | growth inhibition [2] -2.52% | viability increase [3] -7.25% | viability [4] 84.5% | inhibition [5] 2.98% | RAM network inhibition [6] 11.8%

CN(C(=O)c1ccc(NC(=O)c2cnccn2)cc1)C1CCCCC1
inactive: growth inhibition [1] 2.12% | growth inhibition [2] 7.4% | viability increase [3] -1.47% | viability [4] 99.9% | inhibition [5] 0.62% | RAM network inhibition [6] 6.39%

COc1ccc2c(c1)-c1nc(NC(=O)c3cccs3)sc1CC2
inactive: growth inhibition [1] -13.6% | growth inhibition [2] -12.2% | viability increase [3] -1.82% | viability [4] 33.6% | inhibition [5] 3.16% | RAM network inhibition [6] 1.99%

CSc1nc(N(CCO)CCO)c2sc3nc(-c4ccco4)c4c(c3c2n1)CCC4
inactive: growth inhibition [1] -1.82% | growth inhibition [2] 8.15% | viability increase [3] -4.84% | viability [4] 93.9% | inhibition [5] 2.71% | RAM network inhibition [6] 8.3%

CCN(CC)CCOc1c(Br)ccc2c1sc1nc3n(c(=O)c12)CCC3
inactive: growth inhibition [1] -1.77% | growth inhibition [2] 6.08% | viability increase [3] -5.02% | viability [4] 30.4% | inhibition [5] 0.405% | RAM network inhibition [6] 5.14%

CC1(C)OC(=O)C(=C2CCCN2)C(=O)O1
inactive: growth inhibition [1] 0.65% | growth inhibition [2] -5.36% | viability increase [3] -1.34% | viability [4] 105% | inhibition [5] 0.815% | RAM network inhibition [6] 6.12%

COCCCNC(=O)c1ccc(Cn2c(=O)[nH]c3ccccc3c2=O)cc1
inactive: growth inhibition [1] -10.2% | growth inhibition [2] -0.91% | viability increase [3] -5.59% | viability [4] 34.9% | inhibition [5] 1.89% | RAM network inhibition [6] 5.69%

COc1ccccc1N1CCN(C2=CC(=O)CCC2)CC1
inactive: growth inhibition [1] -17.3% | growth inhibition [2] -12.2% | viability increase [3] -1.22% | viability [4] 100% | inhibition [5] 0.81% | RAM network inhibition [6] 2.91%

O=C(CN1C(=O)c2cccc3cccc1c23)N1CCN(c2ccc(F)cc2)CC1
inactive: growth inhibition [1] -26.6% | growth inhibition [2] -0.695% | viability increase [3] -2.42% | viability [4] 94.1% | inhibition [5] 2.49% | RAM network inhibition [6] 8.63%

O=C(NCc1ccc2c(c1)OCO2)C1CCN(c2ccc(S(=O)(=O)N3CCCC3)cc2)CC1
inactive: growth inhibition [1] -20.2% | growth inhibition [2] -1.93% | viability increase [3] -6.29% | viability [4] 65.5% | inhibition [5] 3.25% | RAM network inhibition [6] 4.72%

CCN(CC)C(=O)CSc1nnc(-c2ccccc2)n1N
inactive: growth inhibition [1] 3.57% | growth inhibition [2] -0.035% | viability increase [3] -2.74% | viability [4] 93.3% | inhibition [5] 0.76% | RAM network inhibition [6] -0.62%

COc1ccc(C(=O)Nc2ccccc2-c2nnn(CC(=O)NCc3ccco3)n2)cc1
inactive: growth inhibition [1] -1.97% | growth inhibition [2] 10% | viability increase [3] -2.04% | viability [4] 78% | inhibition [5] 4.12% | RAM network inhibition [6] 7.41%
